The results in this text go back to ChEMBL document CHEMBL1121748, “Antimycotic imidazoles. 5. Synthesis and antimycotic properties of 1-[[2-aryl-4-(arylalkyl)-1,3-dioxolan-2-yl]methyl]-1H-imidazoles” (1981).

Where only a bound is given, the exact number is not on record here.

One experiment relates to Candida albicans. Nature of the experiment: Antifungal activity against Candida albicans. Format: functional.
Experiment [1] is described as follows: Ratio of animals cured to that of animals infected, tested in vivo for antifungal activity against vaginal candidosis in rat; 0/2.
In the next experiment the test system is Cryptococcus neoformans. Put plainly: Antifungal activity against Cryptococcus neoformans. Format: functional.
Experiment [2] deals with Phialophora verrucosa. Nature of the experiment: Antifungal activity against Phialophora verrucosa. Format: functional.
The test system of another experiment is Sporothrix schenckii. Nature of the experiment: Antifungal activity against Sporothrix schenck ii. Format: functional.
Another experiment deals with Mucor. Put plainly: Antifungal activity against Mucor species. It counts as functional.
The next experiment has as its system Aspergillus fumigatus. Put plainly: Antifungal activity against Aspergillus fumigatus. It counts as functional.
Another experiment deals with Trichophyton rubrum. Nature of the experiment: Antifungal activity against Trichophyton rubrum. Format: functional.
The next experiment concerns Streptococcus pyogenes. Put plainly: Antibacterial activity against Streptococcus pyogenes. It counts as functional.
Experiment [3] in a line: Ratio of animals cured to that of animals infected, tested in vivo for antifungal activity against cutaneous candidosis in guinea pig; 3/4. It counts as functional.
A further experiment deals with Trichophyton benhamiae. Put plainly: Antifungal activity against Trichophyton mentagrophytes. Format: functional, trychophyton mentagrophytes.
The test system of experiment [4] is Staphylococcus haemolyticus. Nature of the experiment: Antibacterial against Staphylococcus hemolyticus. It counts as functional.
A further experiment relates to Candida tropicalis. Put plainly: Antifungal activity against Candida tropicalis. Format: functional.
The test system of a further experiment is Microsporum canis. Nature of the experiment: Antifungal activity against Microsporum canis. Format: functional.
In experiment [5] the test system is Saprolegnia. Nature of the experiment: Antifungal activity against Saprolegnia species. It counts as functional.
For experiment [6], the system named is Erysipelothrix rhusiopathiae. Nature of the experiment: Antibacterial activity against Erysipelothrix insidiosa. It counts as functional.
Experiment [7] can be described thus: Ratio of animals cured to that of animals […], Tested in vivo for antifungal activity against vaginal candidosis in rat; 2/4. Format: functional.
Experiment [8] in a line: Ratio of animals cured to that of animals infected, tested in vivo for antifungal activity against cutaneous candidosis in guinea pig; 0/2. Format: functional.
Experiment [9] in a line: Ratio of animals cured to that of animals […], Tested in vivo for antifungal activity against vaginal candidosis in rat; 0/2. Format: functional.
Experiment [10] relates to Phialophora verrucosa. Nature of the experiment: compound was tested for antifungal activity against Phialophora verrucosa. It counts as functional.
The test system of experiment [11] is Trichophyton mentagrophytes. Nature of the experiment: Compound was tested for antifungal activity against Trichophyton mentagrophytes.
Experiment [12] can be described thus: Ratio of animals cured to that of animals infected, tested in vivo for antifungal activity against vaginal candidosis in rat; 1/2.
The nature of experiment [13]: Ratio of animals cured to that of animals […], Tested in vivo for antifungal activity against vaginal candidosis in rat; 0/6. It counts as functional.
Experiment [14] can be described thus: Ratio of animals cured to that of animals infected, tested in vivo for antifungal activity against cutaneous candidosis in guinea pig; 4/13. It counts as functional.
For experiment [15], the system named is Saprolegnia. Nature of the experiment: compound was tested for antifungal activity against Saprolegnia species. Format: functional.
Experiment [16] can be described thus: Ratio of animals cured to that of animals infected, tested in vivo for antifungal activity against cutaneous candidosis in guinea pig; 1/2. It counts as functional.
Experiment [17] is described as follows: Ratio of animals cured to that of animals infected, tested in vivo for antifungal activity against vaginal candidosis in rat; 0/2. Format: functional. In a few lines: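 Rat experimental vaginal candidosis. Compounds were given orally as a suspension in polyethylene glycol 200 at 10 mg/kg/day for 14 consecutive days.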

Regarding `Clc1ccc(C2(Cn3ccnc3)OCC(c3ccc(Br)cc3)O2)c(Cl)c1` (centres undefined), the Inhibition in the experiment on Candida albicans was 100 µg/mL; with Cryptococcus neoformans, less than 1 µg/mL; in the experiment on Phialophora verrucosa [2] it was 100 µg/mL; in the experiment on Sporothrix schenckii, 10 µg/mL; in the experiment with Mucor, 10 µg/mL; in the experiment on Aspergillus fumigatus it was less than 1 µg/mL. Further, the Inhibition in the experiment with Trichophyton rubrum was less than 1 µg/mL; in the experiment on Streptococcus pyogenes, 1 µg/mL; in the experiment on Trichophyton benhamiae, less than 1 µg/mL; in experiment [4] it was 10 µg/mL; in the experiment with Candida tropicalis it was 10 µg/mL; in the experiment on Microsporum canis it was less than 1 µg/mL. Further, the Inhibition was found to be 100 µg/mL in the experiment with Saprolegnia [5] and 1 µg/mL in [6]. Besides, the Ratio in experiment [1] came to 0; in [3], 0.75.
With `COc1ccc(CCC2COC(Cn3ccnc3)(c3ccc(Cl)cc3Cl)O2)cc1` (centres undefined), the Inhibition with Candida albicans is 100 µg/mL; in the experiment with Cryptococcus neoformans it was 1 µg/mL; in the experiment with Phialophora verrucosa [2], 100 µg/mL; in the experiment with Sporothrix schenckii it was 10 µg/mL; in the experiment with Mucor, 100 µg/mL; in the experiment with Aspergillus fumigatus, less than 1 µg/mL. In addition, the Inhibition with Trichophyton rubrum is less than 1 µg/mL; with Streptococcus pyogenes it was less than 1 µg/mL; in the experiment with Trichophyton benhamiae it was less than 1 µg/mL; in [4], 100 µg/mL; with Candida tropicalis, 10 µg/mL; in the experiment on Microsporum canis, 1 µg/mL. Besides, the Inhibition in the experiment with Saprolegnia [5] was 100 µg/mL; in [6], less than 1 µg/mL. Besides, the Ratio was determined as 0.5 in experiment [7] and 0 in [8].
For `Clc1ccc(C2(Cn3ccnc3)OCC(CCc3ccccc3)O2)c(Cl)c1` (centres undefined), the Inhibition was 100 µg/mL in the experiment on Candida albicans; less than 1 µg/mL with Cryptococcus neoformans; less than 1 µg/mL in the experiment with Sporothrix schenckii; 10 µg/mL with Mucor; less than 1 µg/mL in the experiment with Aspergillus fumigatus; 100 µg/mL with Phialophora verrucosa [10]. Besides, the Inhibition was less than 1 µg/mL in the experiment on Trichophyton rubrum; less than 1 µg/mL in the experiment on Streptococcus pyogenes; less than 1 µg/mL in the experiment with Trichophyton benhamiae; 10 µg/mL in [4]; 10 µg/mL in the experiment with Candida tropicalis; less than 1 µg/mL in the experiment on Microsporum canis. The Inhibition is 100 µg/mL with Saprolegnia [5] and less than 1 µg/mL in experiment [6]. Further, the Ratio in experiment [9] amounted to 0.
On to `Cc1ccc(C2COC(Cn3ccnc3)(c3ccc(Br)cc3)O2)cc1` (centres undefined), for which the Inhibition was determined as 10 µg/mL in the experiment on Candida albicans; 10 µg/mL with Cryptococcus neoformans; 10 µg/mL in experiment [11]; 100 µg/mL with Phialophora verrucosa [2]; 100 µg/mL in the experiment on Sporothrix schenckii; 10 µg/mL in the experiment on Mucor. The Inhibition in the experiment with Aspergillus fumigatus is less than 1 µg/mL; in the experiment with Trichophyton rubrum it was less than 1 µg/mL; with Streptococcus pyogenes, 10 µg/mL; in experiment [4], 10 µg/mL; with Candida tropicalis, greater than 100 µg/mL; with Microsporum canis it was less than 1 µg/mL. Also, the results for the Inhibition (with Saprolegnia [5]; in experiment [6]) were 100 µg/mL and 1 µg/mL, respectively. In addition, the Ratio in experiment [12] turned out to be 1.
For `Clc1ccc(COC(Cn2ccnc2)c2ccc(Cl)cc2Cl)c(Cl)c1` (centres undefined) [MICONAZOLE], the Inhibition in the experiment with Candida albicans is 10 µg/mL; in the experiment with Cryptococcus neoformans it was 1 µg/mL; in the experiment with Phialophora verrucosa [2], 100 µg/mL; in the experiment with Sporothrix schenckii, 1 µg/mL; with Mucor, greater than 100 µg/mL; in the experiment on Aspergillus fumigatus, 10 µg/mL. Besides, the Inhibition was less than 1 µg/mL in the experiment on Trichophyton rubrum; less than 1 µg/mL in the experiment with Streptococcus pyogenes; less than 1 µg/mL in the experiment with Trichophyton benhamiae; 10 µg/mL in [4]; 100 µg/mL in the experiment on Candida tropicalis; 1 µg/mL with Microsporum canis. Further, the Inhibition is 10 µg/mL with Saprolegnia [5] and less than 1 µg/mL in experiment [6]. For the same molecule, the Ratio in experiment [13] was 0; in experiment [14] it was 0.31.
In the case of `Clc1ccc(C2COC(Cn3ccnc3)(c3ccccc3)O2)c(Cl)c1` (centres undefined), the Inhibition is greater than 100 µg/mL in the experiment on Candida albicans; 10 µg/mL with Cryptococcus neoformans; 100 µg/mL in the experiment with Phialophora verrucosa [2]; 10 µg/mL in the experiment on Sporothrix schenckii; 100 µg/mL in the experiment with Mucor; 100 µg/mL in the experiment on Saprolegnia [15]. For the same molecule, the Inhibition with Aspergillus fumigatus was 10 µg/mL; in the experiment on Trichophyton rubrum, less than 1 µg/mL; with Streptococcus pyogenes it was 1 µg/mL; in the experiment on Trichophyton benhamiae, less than 1 µg/mL; in experiment [4], 10 µg/mL; in the experiment with Candida tropicalis it was greater than 100 µg/mL. Besides, the Inhibition (with Microsporum canis; in [6]) was 10 µg/mL each time. The Ratio in experiment [8] was 0.
With `Clc1ccc(C2COC(Cn3ccnc3)(c3ccccc3)O2)cc1` (centres undefined), the Inhibition in the experiment on Candida albicans is greater than 100 µg/mL; in the experiment on Cryptococcus neoformans, 10 µg/mL; with Phialophora verrucosa [2] it was 100 µg/mL; with Sporothrix schenckii, 10 µg/mL; in the experiment with Mucor, 100 µg/mL; in the experiment on Aspergillus fumigatus, 10 µg/mL. The Inhibition is less than 1 µg/mL with Trichophyton rubrum; 1 µg/mL with Streptococcus pyogenes; less than 1 µg/mL with Trichophyton benhamiae; 100 µg/mL in [4]; 100 µg/mL with Candida tropicalis; less than 1 µg/mL in the experiment with Microsporum canis. For the same molecule, the Inhibition with Saprolegnia [5] was 100 µg/mL; in experiment [6], 1 µg/mL. The Ratio in experiment [16] is reported as 1; in [17], 0.
